In data set [1] the test system is Pediococcus. Put plainly: Induction of growth of Pediococcus cerevisiae ATCC 8081 up to 5 ug/mL. In kind it is functional.
The subject of data set [2] is Enterococcus faecium. Put plainly: Induction of growth of Streptococcus faecium ATCC 8043 up to 5 ug/mL. In kind it is functional, organism-based.
Data set [3] deals with Lacticaseibacillus casei. The data set can be described thus: Induction of growth of Lactobacillus casei ATCC 7469 up to 5 ug/mL. The class given is functional, organism-based.
The subject of data set [4] is Pediococcus. The data set can be described thus: Growth inhibition of Pediococcus cerevisiae ATCC 8081 up to 5 ug/mL. The class given is functional. Summed up: (§1)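 Media were as follows. L. casei ATCC 7469 was grown on folate assay broth with folate at 1 ng/mL. P. cerevisiae ATCC 8081 was grown on CF assay medium with dl-5-formyltetrahydrofolate at 1 ng/mL. S. faecium ATCC 8043 was grown on Flynn medium with folate at 1 ng/mL.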

The test system of data set [5] is Enterococcus faecium. Put plainly: Growth inhibition of Streptococcus faecium ATCC 8043 up to 5 ug/mL. In kind it is functional, organism-based. The gist of the method: as §1
Data set [6] concerns Lacticaseibacillus casei. The data set can be described thus: Growth inhibition of Lactobacillus casei ATCC 7469 up to 5 ug/mL. In kind it is functional, organism-based. The gist of the method:
as §1

The target of data set [7] is T1, Thymidylate synthase (Lactobacillus casei) (UniProt P00469).
T1 sequence (whole entry): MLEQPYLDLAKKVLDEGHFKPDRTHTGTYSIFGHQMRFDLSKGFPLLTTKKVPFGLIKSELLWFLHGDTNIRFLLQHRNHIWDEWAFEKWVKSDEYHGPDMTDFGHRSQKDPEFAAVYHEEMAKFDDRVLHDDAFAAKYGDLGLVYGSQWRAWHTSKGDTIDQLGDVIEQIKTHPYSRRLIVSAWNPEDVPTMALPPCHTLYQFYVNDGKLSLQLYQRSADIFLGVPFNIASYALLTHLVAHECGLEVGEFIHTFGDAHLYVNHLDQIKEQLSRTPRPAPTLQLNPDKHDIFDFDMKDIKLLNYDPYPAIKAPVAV
Put plainly: Inhibition of Lactobacillus casei thymidylate synthetase using l-5,10-Methylene tetrahydropteroyl-L-glutamate as substrate at 6.3 x 10^-5 M by spectrophotometric analysis. As to conditions: Lacticaseibacillus casei.

For data set [8], the target named is T1, Thymidylate synthase (Lactobacillus casei). The data set can be described thus: Inhibition of Lactobacillus casei thymidylate synthetase using l-5,10-Methylene tetrahydropteroyl-L-glutamate as substrate at 6.3 x 10^-5 M relative to control. To be noted: Lacticaseibacillus casei.
Data set [9] shares this target. The data set can be described thus: Inhibition of Lactobacillus casei thymidylate synthetase at 1.7 x 10^-6 M relative to control. As to conditions: Lacticaseibacillus casei.
Data set [10] shares this target. Put plainly: Activity of Lactobacillus casei thymidylate synthetase at 3 x 10^-4 M by spectrophotometric analysis. As to conditions: Lacticaseibacillus casei.
Data set [11] has the same target. Put plainly: Activity of Lactobacillus casei thymidylate synthetase assessed as release of [3H] from [5-3H]-deoxyuridine 5' phosphate at 3 x 10^-4 M. As to conditions: Lacticaseibacillus casei.
For data set [12] the target is unchanged. Put plainly: Inhibition of Lactobacillus casei thymidylate synthetase using dl-5,10-Methylene tetrahydropteroyl-L-glutamate as substrate at 9.2 x 10^-5 M relative to control. As to conditions: Lacticaseibacillus casei.
For data set [13] the target is unchanged. Put plainly: Inhibition of Lactobacillus casei thymidylate synthetase using dl-5,10-Methylene tetrahydropteroyl-L-glutamate as substrate at 9.2 x 10^-5 M by spectrophotometric analysis. As to conditions: Lacticaseibacillus casei.
Data set [14] has the same target. The data set can be described thus: Inhibition of Lactobacillus casei thymidylate synthetase using dl-5,10-Methylene tetrahydropteroyl-L-glutamate as substrate at 3.3 x 10^-5 M by spectrophotometric analysis. As to conditions: Lacticaseibacillus casei.
The target is the same in data set [15]. Put plainly: Activity of Lactobacillus casei thymidylate synthetase at 7 x 10^-5 M by spectrophotometric analysis. As to conditions: Lacticaseibacillus casei.
For data set [16] the target is unchanged. Put plainly: Inhibition of Lactobacillus casei thymidylate synthetase using dl-5,10-Methylene tetrahydropteroyl-L-glutamate as substrate at 3.3 x 10^-5 M relative to control. As to conditions: Lacticaseibacillus casei.
The target of data set [17] is Dihydrofolate reductase (Lactobacillus casei) (UniProt P00381). The data set can be described thus: Inhibition of Lactobacillus casei dihydrofolate reductase using 7,8-Dihydropteroyl-L-glutamate as substrate at 1.5 x 10^-5 M by spectrophotometric analysis. To be noted: Lacticaseibacillus casei.
Dihydrofolate reductase (Lactobacillus casei), sequence (P00381 whole entry): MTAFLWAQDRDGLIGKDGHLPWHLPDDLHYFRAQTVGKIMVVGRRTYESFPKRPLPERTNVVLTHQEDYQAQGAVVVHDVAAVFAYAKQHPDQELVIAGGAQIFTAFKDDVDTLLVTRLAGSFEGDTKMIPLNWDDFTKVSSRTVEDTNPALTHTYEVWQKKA
For data set [18] the target is unchanged. The data set can be described thus: Inhibition of Lactobacillus casei dihydrofolate reductase using 7,8-Dihydropteroyl-L-glutamate as substrate at 1.5 x 10^-5 M relative to control. As to conditions: Lacticaseibacillus casei.
Data set [19] deals with T1, Thymidylate synthase (Lactobacillus casei). The data set can be described thus: Inhibition of Lactobacillus casei thymidylate synthetase using dl-5,10-Methylene tetrahydropteroyl-L-glutamate as substrate at 2.4 x 10^-5 M by spectrophotometric analysis. To be noted: Lacticaseibacillus casei.
For data set [20] the target is unchanged. The data set can be described thus: Activity of Lactobacillus casei thymidylate synthetase at 4.5 x 10^-5 M by spectrophotometric analysis. As to conditions: Lacticaseibacillus casei.
For data set [21] the target is unchanged. The data set can be described thus: Inhibition of Lactobacillus casei thymidylate synthetase using dl-5,10-Methylene tetrahydropteroyl-L-glutamate as substrate at 2.4 x 10^-5 M relative to control. As to conditions: Lacticaseibacillus casei.
Data set [22] has the same target. The data set can be described thus: Activity of Lactobacillus casei thymidylate synthetase assessed as release of [3H] from [5-3H]-deoxyuridine 5' phosphate at 4.5 x 10^-5 M. As to conditions: Lacticaseibacillus casei.
Data set [23] shares this target. Put plainly: Inhibition of Lactobacillus casei thymidylate synthetase using dl-5,10-Methylene tetrahydropteroyl-L-glutamate as substrate at 1 x 10^-4 M relative to control. To be noted: Lacticaseibacillus casei.
Data set [24] has the same target. Put plainly: Inhibition of Lactobacillus casei thymidylate synthetase using dl-5,10-Methylene tetrahydropteroyl-L-glutamate as substrate at 1 x 10^-4 M by spectrophotometric analysis. As to conditions: Lacticaseibacillus casei.
Data set [25] shares this target. Put plainly: Inhibition of Lactobacillus casei thymidylate synthetase using dl-5,10-Methylene tetrahydropteroyl-L-glutamate as substrate at 1.3 x 10^-5 M relative to control. To be noted: Lacticaseibacillus casei.
For data set [26] the target is unchanged. The data set can be described thus: Inhibition of Lactobacillus casei thymidylate synthetase using dl-5,10-Methylene tetrahydropteroyl-L-glutamate as substrate at 1.3 x 10^-5 M by spectrophotometric analysis. To be noted: Lacticaseibacillus casei.
Substrate in data set [27]: Nc1nc(=O)c2c([nH]1)NCC1CN(c3ccc(C(=O)N[C@@H](CCC(=O)O)C(=O)O)cc3)CN21
The data set can be described thus: Activity of Lactobacillus casei thymidylate synthetase by spectrophotometric analysis. As to conditions: Lacticaseibacillus casei.

The source of these data is ChEMBL document CHEMBL3272134, “Diastereoisomers of 5,10-methylene-5,6,7,8-tetrahydropteroyl-D-glutamic acid” (J Med Chem, 1977).

Activity calls are given as the source filed them. The rule behind the calls is not given here. Some results are limits rather than exact numbers.

With `Nc1nc(=O)c2c([nH]1)NCC1CN(c3ccc(C(=O)N[C@@H](CCC(=O)O)C(=O)O)cc3)CN21` (stereo in doubt), the outcome with Pediococcus [1], in the data set with Enterococcus faecium [2] and in the data set on Lacticaseibacillus casei [3] was inactive. Also, the “growth inhibition (GI)” value with Pediococcus [4], in the data set on Enterococcus faecium [5] and in the data set on Lacticaseibacillus casei [6] was “inactive” each time. Moreover, the deltaOD in data set [7] was found to be 0.02 min⁻¹. For the same molecule, the inhibition in [8] stood at 14%.
For `CN(Cc1ccc2nc(N)nc(O)c2c1)c1ccc(C(=O)N[C@@H](CCC(=O)O)C(=O)O)cc1`, the inhibition in [9] worked out at 83%.
With `Nc1nc(=O)c2c([nH]1)NCC1CN(c3ccc(C(=O)N[C@@H](CCC(=O)O)C(=O)O)cc3)CN21` (mixture of isomers), the result in the data set with Pediococcus [1], in the data set with Enterococcus faecium [2] and with Lacticaseibacillus casei [3] was inactive. In addition, the “growth inhibition (GI)” value in the data set with Pediococcus [4], in the data set on Enterococcus faecium [5] and in the data set with Lacticaseibacillus casei [6] was “inactive” each time. This molecule also registered a deltaOD in data set [10] of 0.03 min⁻¹. Besides, the Activity in data set [11] was found to be 71000 cpm.
`Nc1nc2c(c(=O)[nH]1)N=C(CNc1ccc(C(=O)N[C@H](CCC(=O)O)C(=O)O)cc1)CN2` came in with an inhibition in data set [12] of 10%. Further, in data set [13], the deltaOD amounted to 0.027 min⁻¹.
On to `Nc1nc2c(c(=O)[nH]1)N1CN(c3ccc(C(=O)N[C@H](CCC(=O)O)C(=O)O)cc3)CC1CN2` (mixture of isomers), for which the result in the data set with Pediococcus [1], in the data set on Enterococcus faecium [2] and with Lacticaseibacillus casei [3] was inactive. The “growth inhibition (GI)” value in the data set with Pediococcus [4], with Enterococcus faecium [5] and in the data set with Lacticaseibacillus casei [6] was “inactive” each time. The deltaOD amounted to 0.03 min⁻¹ in data set [14] and 0 min⁻¹ in [15]. Besides, the inhibition in data set [16] was determined as 0%.
Turning to `Nc1nc2c(c(=O)[nH]1)N1CN(c3ccc(C(=O)N[C@H](CCC(=O)O)C(=O)O)cc3)CC1CN2` (stereo in doubt; form 1), the deltaOD in data set [17] came out at 0.032 min⁻¹; in [19], 0.03 min⁻¹; in [20] it was 0 min⁻¹. Moreover, the inhibition in [18] and in data set [21] was 0% throughout. In addition, the result in the data set with Pediococcus [1], in the data set on Enterococcus faecium [2] and with Lacticaseibacillus casei [3] was inactive. The “growth inhibition (GI)” value in the data set on Pediococcus [4], in the data set on Enterococcus faecium [5] and with Lacticaseibacillus casei [6] was “inactive” throughout. Also, the Activity in data set [22] is less than 2000 cpm.
For the molecule `Nc1nc(=O)c2c([nH]1)NCC(CNc1ccc(C(=O)N[C@@H](CCC(=O)O)C(=O)O)cc1)=N2`, the inhibition in data set [23] was 26%. For the same molecule, in data set [24], the deltaOD turned out to be 0.02 min⁻¹.
Regarding `Nc1nc2c(c(=O)[nH]1)N1CN(c3ccc(C(=O)N[C@H](CCC(=O)O)C(=O)O)cc3)CC1CN2` (stereo in doubt; form 2), the inhibition in data set [25] and in [18] was 0% throughout. Besides, the deltaOD in data set [17] was 0.032 min⁻¹; in data set [20] it was 0 min⁻¹; in data set [26], 0.03 min⁻¹. In addition, the outcome in the data set with Pediococcus [1], in the data set on Enterococcus faecium [2] and with Lacticaseibacillus casei [3] was inactive. The “growth inhibition (GI)” value in the data set with Pediococcus [4], in the data set on Enterococcus faecium [5] and with Lacticaseibacillus casei [6] was “inactive” in each case. The Activity in data set [22] was less than 2000 cpm.

B1: Thymidylate synthase (Lactobacillus casei), P00469 (protein)
chain: T1 sequence (whole entry)
As for B1, in [27], the Michaelis-Menten constant (Km) stood at 15 µM.

As a reminder, the inhibition is the percentage by which the read-out fell short of the control. Low values mean a response near the control, high ones a response far below the control. The Km is the concentration of substrate that gives half-maximal velocity.
